In brackets after ≈: the same amount, converted by molar mass.

Broadly, the MIC is the lowest concentration found to suppress growth.

Data set [1] concerns Staphylococcus aureus. Kind of data set: Antimicrobial activity against methicillin-resistant Staphylococcus aureus USA100 assessed as reduction in bacterial growth incubated for 18 to 20 hrs at 37 degC by broth microdilution method. Type of data set: functional. An outline of the steps:
(§1)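 Modified CLSI broth microdilution. Bacterial suspension of about 1 × 10^5 CFU/mL in tryptic soy broth. Each agent was added in triplicate to the first row and serially diluted down the plate. Plates were incubated at 37 °C for 18-20 h. MIC was read as the lowest concentration with no visible growth.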

Data set [2] concerns Staphylococcus aureus. Kind of data set: Antimicrobial activity against methicillin-resistant Staphylococcus aureus USA500 assessed as reduction in bacterial growth incubated for 18 to 20 hrs at 37 degC by broth microdilution method. Type of data set: functional. An outline of the steps:
as §1
(In general: Dilution methods test growth across graded concentrations, often in twofold steps.)

In data set [3] the test system is J774. The class given is cell-based. Particulars: mouse, j774, 2 h, 128 µM.
Data set [4] relates to J774. Kind of data set: Cytotoxicity against mouse J774 cells assessed as reduction in cell viability at 32 uM incubated for 2 hrs by MTS assay. The class given is cell-based. Particulars: j774, 2 h. Summed up: (§2)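 Murine J774 macrophages grown in DMEM with 10% FBS at 37 °C, 5% CO2. Compounds were tested in triplicate at 16, 32, 64 and 128 μM for 2 h, with DMSO-matched vehicle controls. MTS reagent was then added and absorbance read at OD490. Viability is given as percent of DMSO-treated cells (mean of triplicate ± standard deviation), compared by paired t-test (P < 0.05).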
(In general: Formazan colour is commonly taken as a measure of viable cells.)

In data set [5] the test system is Staphylococcus aureus. Kind of data set: Antimicrobial activity against vancomycin-intermediate-resistant Staphylococcus aureus NRS1 assessed as reduction in bacterial growth incubated for 18 to 20 hrs at 37 degC by broth microdilution method. Type of data set: functional. An outline of the steps: as §1
Data set [6] has as its system Staphylococcus aureus. Description: Antimicrobial activity against methicillin-resistant Staphylococcus aureus NRS119 assessed as reduction in bacterial growth incubated for 18 to 20 hrs at 37 degC by broth microdilution method. Type of data set: functional. Summed up:
as §1

Data set [7] concerns Staphylococcus aureus. Description: Antimicrobial activity against methicillin-sensitive Staphylococcus aureus NRS72 assessed as reduction in bacterial growth incubated for 18 to 20 hrs at 37 degC by broth microdilution method. The class given is functional. Summed up: as §1
Data set [8] has as its system Staphylococcus aureus. Kind of data set: Antimicrobial activity against methicillin-resistant Staphylococcus aureus USA300 assessed as reduction in bacterial growth incubated for 18 to 20 hrs at 37 degC by broth microdilution method. Type of data set: functional. An outline of the steps: as §1
In data set [9] the test system is Staphylococcus aureus. Kind of data set: Antimicrobial activity against methicillin-resistant Staphylococcus aureus USA200 assessed as reduction in bacterial growth incubated for 18 to 20 hrs at 37 degC by broth microdilution method. Type of data set: functional. Summed up: as §1
The test system of data set [10] is Staphylococcus aureus. Description: Antimicrobial activity against vancomycin-resistant Staphylococcus aureus VRS2 assessed as reduction in bacterial growth incubated for 18 to 20 hrs at 37 degC by broth microdilution method. The class given is functional. An outline of the steps: as §1
Data set [11] relates to Staphylococcus aureus. Kind of data set: Antimicrobial activity against methicillin-resistant Staphylococcus aureus USA700 assessed as reduction in bacterial growth incubated for 18 to 20 hrs at 37 degC by broth microdilution method. Type of data set: functional. An outline of the steps: as §1
Data set [12] relates to J774. Description: Cytotoxicity against mouse J774 cells assessed as reduction in cell viability at 64 uM incubated for 2 hrs by MTS assay. Type of data set: cell-based. Particulars: j774, 2 h. Summed up:
as §2

`[C-]#[N+]c1ccccc1/C=C/c1ccccc1C(F)(F)F`: the minimum inhibitory concentration (MIC) in [1] is 16 µM (≈ 4.37 µg/mL); in data set [2], 16 µM (≈ 4.37 µg/mL); in data set [5], 8 µM (≈ 2.19 µg/mL); in data set [6], greater than 128 µM; in [7], 8 µM (≈ 2.19 µg/mL); in [8], 32 µM (≈ 8.74 µg/mL). The minimal inhibitory concentration (MIC) amounted to 16 µM (≈ 4.37 µg/mL) in data set [9], 32 µM (≈ 8.74 µg/mL) in data set [10] and 16 µM (≈ 4.37 µg/mL) in data set [11]. Further, the values for the Activity result in data set [3], in [4] and in data set [12] were “Toxic”, “Non-toxic” and “Non-toxic”, respectively.
With `[C-]#[N+]c1ccccc1/C=C(\CC)c1cccc(C(F)(F)F)c1`, the minimal inhibitory concentration (MIC) was 4 µM (≈ 1.21 µg/mL) in [1]; 2 µM (≈ 0.603 µg/mL) in [5]; 4 µM (≈ 1.21 µg/mL) in [7]; greater than 128 µM in [8]; 8 µM (≈ 2.41 µg/mL) in data set [10]; 2 µM (≈ 0.603 µg/mL) in [11]. Besides, the Activity entry in data set [3] was “Toxic”; in data set [4], “Non-toxic”; in data set [12] it was “Toxic”.
With `[C-]#[N+]c1ccc(/C=C/c2ccccc2)cc1`, the minimal inhibitory concentration (MIC) in data set [1] was 4 µM (≈ 0.821 µg/mL); in data set [2], 16 µM (≈ 3.28 µg/mL); in data set [5], greater than 128 µM; in [6], greater than 128 µM; in data set [7] it was 4 µM (≈ 0.821 µg/mL); in [8], 4 µM (≈ 0.821 µg/mL). In addition, the MIC in [9] was 32 µM (≈ 6.57 µg/mL); in data set [10], greater than 128 µM; in data set [11] it was 64 µM (≈ 13.1 µg/mL). For the same molecule, the Activity entry in [3], in [4] and in [12] was “Non-toxic” throughout.
As to `[C-]#[N+]c1ccccc1/C=C/c1ccc([N+](=O)[O-])cc1`, the MIC in [1] turned out to be 4 µM (≈ 1 µg/mL); in data set [5], 4 µM (≈ 1 µg/mL); in [6], 16 µM (≈ 4 µg/mL); in data set [7], 2 µM (≈ 0.501 µg/mL); in data set [9] it was 4 µM (≈ 1 µg/mL); in [10], 8 µM (≈ 2 µg/mL). For the same molecule, the Activity result in [3], in data set [4] and in data set [12] was “Toxic” in each case.
For the molecule `[C-]#[N+]c1ccccc1/C=C/c1ccc(OC)cc1`, the minimum inhibitory concentration (MIC) is 8 µM (≈ 1.88 µg/mL) in [1]; greater than 128 µM in data set [2]; 4 µM (≈ 0.941 µg/mL) in [5]; 32 µM (≈ 7.53 µg/mL) in [6]; 4 µM (≈ 0.941 µg/mL) in [7]; 16 µM (≈ 3.76 µg/mL) in data set [8]. Besides, the MIC in data set [9] came to 2 µM (≈ 0.471 µg/mL); in [10], 32 µM (≈ 7.53 µg/mL); in data set [11], 8 µM (≈ 1.88 µg/mL). The figures for the Activity result in data set [3], in [4] and in data set [12] were “Toxic”, “Non-toxic” and “Non-toxic”, respectively.
As for `[C-]#[N+]c1ccccc1/C=C/c1ccccc1OC`, the MIC in data set [1] amounted to 8 µM (≈ 1.88 µg/mL); in [2] it was 8 µM (≈ 1.88 µg/mL); in data set [5], 4 µM (≈ 0.941 µg/mL); in data set [6] it was 16 µM (≈ 3.76 µg/mL); in [7], 8 µM (≈ 1.88 µg/mL); in data set [8] it was 8 µM (≈ 1.88 µg/mL). For the same molecule, the MIC in data set [9] stood at 8 µM (≈ 1.88 µg/mL); in data set [10] it was 16 µM (≈ 3.76 µg/mL); in [11] it was 8 µM (≈ 1.88 µg/mL). In addition, the Activity entry in [3] is given as “Toxic”; in [4], “Non-toxic”; in data set [12], “Non-toxic”.
In the case of `[C-]#[N+]c1ccccc1/C=C/c1ccc(C(F)(F)F)cc1`, the MIC in data set [1] is 4 µM (≈ 1.09 µg/mL); in data set [2] it was 16 µM (≈ 4.37 µg/mL); in [5] it was 2 µM (≈ 0.547 µg/mL); in [6], 16 µM (≈ 4.37 µg/mL); in [7] it was 4 µM (≈ 1.09 µg/mL); in data set [8], 8 µM (≈ 2.19 µg/mL). The MIC in data set [9] came to 2 µM (≈ 0.547 µg/mL); in data set [10], 16 µM (≈ 4.37 µg/mL); in data set [11], 2 µM (≈ 0.547 µg/mL). Besides, the Activity entry is given as “Toxic” in [3], “Non-toxic” in data set [4] and “Non-toxic” in data set [12].
On to `[C-]#[N+]c1ccccc1/C=C/c1ccc(C)cc1`, for which the MIC in data set [1] was 4 µM (≈ 0.877 µg/mL); in data set [2], 32 µM (≈ 7.02 µg/mL); in data set [5] it was 4 µM (≈ 0.877 µg/mL); in data set [6], 64 µM (≈ 14 µg/mL); in data set [7] it was 16 µM (≈ 3.51 µg/mL); in data set [8], 16 µM (≈ 3.51 µg/mL). Besides, the minimum inhibitory concentration (MIC) in [9] is 4 µM (≈ 0.877 µg/mL); in data set [10] it was 32 µM (≈ 7.02 µg/mL); in [11] it was 8 µM (≈ 1.75 µg/mL). Besides, the Activity result is “Toxic” in data set [3], “Non-toxic” in data set [4] and “Non-toxic” in [12].
Turning to `[C-]#[N+]c1ccccc1/C=C/c1ccc(F)cc1`, the minimum inhibitory concentration (MIC) in data set [1] is 8 µM (≈ 1.79 µg/mL); in data set [2] it was 16 µM (≈ 3.57 µg/mL); in [5] it was 4 µM (≈ 0.893 µg/mL); in [6], 16 µM (≈ 3.57 µg/mL); in data set [7], 4 µM (≈ 0.893 µg/mL); in data set [8], 8 µM (≈ 1.79 µg/mL). Moreover, the minimum inhibitory concentration (MIC) in data set [9] turned out to be 2 µM (≈ 0.446 µg/mL); in data set [10] it was 32 µM (≈ 7.14 µg/mL); in [11], 8 µM (≈ 1.79 µg/mL). The figures for the Activity result in data set [3], in [4] and in data set [12] were “Toxic”, “Non-toxic” and “Non-toxic”, respectively.
